{"data": "Published values gathered from unrelated publications", "cell line": "NCI-H460", "read-out": "cell growth or viability", "note": "Protocols differ between the studies behind these lines."}
{"Structure (SMILES)": "COc1ccc(NC(=O)Nc2cccc(-c3cn(Cc4ccc(Cl)cc4)nn3)c2)cc1", "method": "CCK-8", "tested at": "50 µM", "time": "72 h", "endpoint": "viability", "value": "104%"}
{"Structure (SMILES)": "CCCCCCCCCCCCCCCCCCOc1ccccc1CC(=O)OCC[N+](C)(C)C", "method": "SRB", "tested at": "10 µM", "endpoint": "inhibition", "value": "86.5%"}
{"Structure (SMILES)": "FC(F)(F)c1cc(OCc2cc(-c3ccc(Cl)cc3Cl)no2)c2ccccc2n1", "method": "MTS", "time": "72 h", "endpoint": "IC50", "value": "> 100 µM"}
{"Structure (SMILES)": "CCCCCCCCCCCCCCCCCCOc1ccc(CC(=O)OCC[N+](CC)(CC)CC)cc1", "method": "SRB", "tested at": "10 µM", "endpoint": "inhibition", "value": "15.8%"}
{"Structure (SMILES)": "O=c1cc(OCc2cc(-c3ccc(Cl)cc3Cl)no2)c2ccccc2o1", "method": "MTS", "time": "72 h", "endpoint": "IC50", "value": "> 100 µM"}
{"Structure (SMILES)": "O=C(Nc1ccc(Cl)cc1)Nc1cccc(-c2cn(Cc3cccc(Br)c3)nn2)c1", "method": "CCK-8", "tested at": "50 µM", "time": "72 h", "endpoint": "viability", "value": "88.2%"}
{"Structure (SMILES)": "CCCCCCCCCCCCCCCCCCOc1cccc(CC(=O)OCC[N+](C)(C)C)c1", "method": "SRB", "tested at": "10 µM", "endpoint": "inhibition", "value": "2.4%"}
{"Structure (SMILES)": "O=C(CSc1nc2ccccc2s1)N/N=C/c1ccc(OCC(=O)Nc2ccc(Br)cc2)cc1", "method": "MTS", "time": "72 h", "endpoint": "IC50", "value": "14 µM"}
{"Structure (SMILES)": "COc1ccc(NC(=O)NCc2cn(Cc3ccc(Cl)cc3)nn2)cc1", "method": "CCK-8", "tested at": "50 µM", "time": "72 h", "endpoint": "viability", "value": "91.8%"}
{"Structure (SMILES)": "CCCCCCCCCCCCCCCCCCOc1ccccc1CC(=O)OCC[N+]1(C)CCOCC1", "method": "SRB", "tested at": "10 µM", "endpoint": "inhibition", "value": "30.8%"}
{"Structure (SMILES)": "FC(F)(F)c1ccc(-c2cc(CNc3cccc4cccnc34)on2)cc1", "method": "MTS", "time": "72 h", "endpoint": "IC50", "value": "> 100 µM"}
{"Structure (SMILES)": "CCCCCCCCCCCCCCCCCCOc1ccc(CC(=O)OCCC[N+](C)(C)C)cc1", "method": "SRB", "tested at": "10 µM", "endpoint": "inhibition", "value": "26.7%"}
{"Structure (SMILES)": "N#Cc1ccc(-c2cc(COc3cc(=O)oc4ccccc34)on2)cc1", "method": "MTS", "time": "72 h", "endpoint": "IC50", "value": "> 100 µM"}
{"Structure (SMILES)": "COc1ccc(NC(=O)NCc2cn(Cc3ccc(Br)cc3)nn2)cc1", "method": "CCK-8", "tested at": "50 µM", "time": "72 h", "endpoint": "viability", "value": "77.1%"}
{"Structure (SMILES)": "COc1cc([C@@H]2c3cc4c(cc3[C@@H](O[C@@H]3O[C@@H]5CO[C@@H](C)O[C@H]5[C@H](O)[C@H]3O)[C@H]3COC(=O)[C@H]23)OCO4)cc(OC)c1O", "method": "MTS", "time": "72 h", "endpoint": "IC50", "value": "0.69 µM"}
{"Structure (SMILES)": "CCCCCCCCCCCCCCCCCCOc1cccc(CC(=O)OCC[N+]2(C)CCCC2)c1", "method": "SRB", "tested at": "10 µM", "endpoint": "inhibition", "value": "4.17%"}
{"Structure (SMILES)": "COc1ccc(NC(=O)Nc2ccc(-c3cn(Cc4ccc(Br)cc4)nn3)cc2)cc1", "method": "CCK-8", "tested at": "50 µM", "time": "72 h", "endpoint": "viability", "value": "86.6%"}
{"Structure (SMILES)": "O=c1cc(OCc2cc(-c3ccccn3)no2)c2ccccc2o1", "method": "MTS", "time": "72 h", "endpoint": "IC50", "value": "> 100 µM"}
